Laboratory results reported in ChEMBL document CHEMBL3414434, “Exploring the chemical space of ureidothiophene-2-carboxylic acids as inhibitors of the quorum sensing enzyme PqsD from Pseudomonas aeruginosa” (Eur J Med Chem, 2015).
Calls of active or inactive are those of the source. No cut-off for these calls is given here. Starred links: 1 amine or outer side, 2 acyl side, 3 side chain; linkers in the order of their positions; H or OH if unused. Non-standard residues stand in square brackets, D forms with d. Residues, ends and D or L forms follow the SMILES beside them. *: point of attachment. X1 = COc1ccc(-c2cc(N*)c(C(=O)O)s2)cc1; AEEA = NCCOCCOCC(=O)O; CO = O=C([*:1])[*:2]

Experiments:
[1] = target: T1, 2-heptyl-4(1H)-quinolone synthase PqsD (Pseudomonas aeruginosa, UniProt A0A0C7ACN7); experiment: (§1) Inhibition of recombinant His6-tagged Pseudomonas aeruginosa PqsD expressed in Escherichia coli BL21 (deltaDE3) using anthraniloyl-CoA/beta-ketodecanoic acid as substrate assessed as HHQ formation preincubated for 10 mins followed by substrate addition by HPLC/MS-MS analysis
T1 sequence (A0A0C7ACN7 whole entry): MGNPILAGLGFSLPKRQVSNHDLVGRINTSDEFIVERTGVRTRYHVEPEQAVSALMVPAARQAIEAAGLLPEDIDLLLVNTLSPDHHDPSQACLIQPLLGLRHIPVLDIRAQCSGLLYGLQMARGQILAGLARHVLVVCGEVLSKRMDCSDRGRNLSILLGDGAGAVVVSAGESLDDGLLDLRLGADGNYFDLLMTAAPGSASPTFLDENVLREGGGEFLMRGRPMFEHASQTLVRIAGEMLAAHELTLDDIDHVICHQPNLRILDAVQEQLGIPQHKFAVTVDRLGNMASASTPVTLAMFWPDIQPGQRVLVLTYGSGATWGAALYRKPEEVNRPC
Method in brief: (§2)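 His6-PqsD was expressed in E. coli BL21(DE3) (IPTG, 16 °C, 16 h) and purified by single-step affinity. Assay buffer was 0.05 M MOPS pH 7.0 with 0.005% Triton X-100, plus 0.1 µM enzyme and inhibitor (0.5% DMSO final). After 10 min preincubation at 37 °C, anthraniloyl-CoA was added; β-ketodecanoic acid was the second substrate. HHQ was measured by HPLC-MS against DMSO controls set to 100%.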

[2] = test system: Pseudomonas aeruginosa PA14; experiment: Inhibition of PqsD in Pseudomonas aeruginosa PA14 assessed as reduction of HHQ level at 250 uM after 16 hrs by UHPLC-MS/MS analysis relative to control
[3] = test system: Pseudomonas aeruginosa; experiment: Binding affinity to recombinant His6-tagged Pseudomonas aeruginosa PqsD/anthraniloyl-CoA complex at 25 to 100 uM by surface plasmon resonance analysis
Method in brief: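 His6-PqsD on an SPR sensor chip. Running buffer was HEPES pH 7.4, 150 mM NaCl, 5% DMSO, 0.05% polysorbate 20. ACoA (100 µM) was injected for about 40 min to saturate the binding site, then flushed at higher flow for 30 min. Compounds were injected in sequence and equilibrium responses compared with untreated PqsD. Run in duplicate.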

[4] = target: T2, 2-heptyl-4(1H)-quinolone synthase PqsD (Pseudomonas aeruginosa) (UniProt A0A0C7ACN7); experiment: as §1, with “formation at 50 uM” for “formation”, “analysis relative to control” for “analysis”; method in brief: as §2
T2 sequence (whole entry): T1 sequence (A0A0C7ACN7 whole entry)

[5] = target: T2, 2-heptyl-4(1H)-quinolone synthase PqsD (Pseudomonas aeruginosa); experiment: as §1; method in brief: as §2

SMILES	IC50 [1] [µM]	further results
O=[N+]([O-])c1ccccc1CO	2	
COc1ccc(-c2cc(NC(=O)N[C@@H](Cc3ccccc3)C(=O)SCCNC(C)=O)c(C(=O)O)s2)cc1	32	inhibition [2]: inactive
COc1ccc(-c2cc(NC(=O)N[C@@H](Cc3ccc(Cl)cc3)C(=O)O)c(C(=O)O)s2)cc1	13.8	
COc1ccc(-c2cc(NC(=O)N[C@@H](CO)C(=O)O)c(C(=O)O)s2)cc1	19	
COc1ccc(-c2cc(NC(=O)N[C@@H](Cc3c[nH]c4ccccc34)C(=O)O)c(C(=O)O)s2)cc1	5	
O=C(Nc1cc(-c2ccc(-c3ccc(CO)cc3)cc2)sc1C(=O)O)N[C@@H](Cc1ccccc1)C(=O)O	0.14	Activity [3]: Active
COc1ccc(-c2cc(NC(=O)N[C@@H](Cc3c[nH]cn3)C(=O)O)c(C(=O)O)s2)cc1		inhibition [2]: 16%; inhibition [4]: 40%
COc1ccc(-c2cc(NC(=O)N[C@@H](CC(N)=O)C(=O)O)c(C(=O)O)s2)cc1	13.2	
O=[N+]([O-])c1ccccc1C(O)c1ccccc1 (stereo not given)	1	
COc1ccc(-c2cc(NC(=O)N[C@@H](Cc3ccccc3)C(=O)O)c(C(=O)O)s2)cc1	0.5	
O=C(Nc1cc(-c2ccc(-c3ccc(C(O)c4ccccc4[N+](=O)[O-])cc3)cc2)sc1C(=O)O)N[C@@H](Cc1ccccc1)C(=O)O (stereo not given in full)	0.36	
COc1ccc(-c2cc(NC(=O)N[C@@H](Cc3ccccc3)C(=O)O)c(C(=O)O)s2)c(C)c1	7.5	
COc1ccc(-c2cc(NC(=O)N[C@@H](Cc3ccccc3)C(=O)O)cs2)cc1	11.5	
COc1ccc(-c2cc(NC(=O)NCC(=O)O)c(C(=O)O)s2)cc1	7	
O=C(Nc1cc(-c2ccccc2)sc1C(=O)O)N[C@@H](Cc1ccccc1)C(=O)O	3.8	
O=C(Nc1cc(-c2ccc(O)cc2)sc1C(=O)O)N[C@@H](Cc1ccccc1)C(=O)O	21.6	
O=C(Nc1cc(-c2cccc(-c3ccccc3)c2)sc1C(=O)O)N[C@@H](Cc1ccccc1)C(=O)O	6.2	
COc1ccc(-c2cc(NC(=O)NCP(=O)(O)O)c(C(=O)O)s2)cc1	7	
O=C(Nc1cc(-c2ccc(-c3ccccc3)cc2)sc1C(=O)O)N[C@@H](Cc1ccccc1)C(=O)O	2.7	
COc1ccc(-c2cc(NC(=O)N[C@@H](Cc3ccc(O)cc3)C(=O)O)c(C(=O)O)s2)cc1	29	
COc1ccc(-c2cc(NC(=O)N[C@@H](CCC(=O)O)C(=O)O)c(C(=O)O)s2)cc1	30.3	
CC[C@H](C)[C@H](NC(=O)[C@H](CCCNC(=N)N)NC(=O)[C@H](CCCNC(=N)N)NC(=O)[C@H](Cc1ccccc1)NC(=O)[C@H](CC(C)C)NC(=O)[C@H](CCCNC(=N)N)NC(=O)[C@H](CCCNC(=N)N)NC(=O)COCCOCCNC(=O)[C@H](Cc1ccccc1)NC(=O)Nc1cc(-c2ccc(OC)cc2)sc1C(=O)O)C(=O)N[C@@H](CC(C)C)C(=O)N[C@@H](CCCNC(=N)N)C(=O)N[C@@H](Cc1c[nH]c2ccccc12)C(=O)N[C@@H](CC(C)C)C(=O)O ({X1-CO}-F[AEEA]RRLFRRILRWL-OH)		inhibition [2]: inactive; inhibition [5]: Active
COc1ccc(-c2cc(NC(=O)N[C@@H](CCc3ccccc3)C(=O)O)c(C(=O)O)s2)cc1	33.7	
O=C(Nc1cc(-c2cccc(-c3ccc(CO)cc3)c2)sc1C(=O)O)N[C@@H](Cc1ccccc1)C(=O)O	19.4	
O=C(Nc1ccsc1C(=O)O)N[C@@H](Cc1ccccc1)C(=O)O		inhibition [4]: inactive
COc1ccc(-c2cc(NC(=O)N[C@H](C(=O)O)C(C)C)c(C(=O)O)s2)cc1	31.9	
